# pEC50: −log10 of the molar value.
# What was measured:
# [1] = target: T1, Adrenergic receptor alpha-1 (Rattus norvegicus, UniProt P15823+P23944+P43140); experiment: Displacement of [3H]-Prazosin from alpha1 adrenergic receptor in rat brain cerebral cortex membranes by liquid scintillation counting analysis; type: cell membranes, Membrane
# T1 sequence (P15823 whole entry): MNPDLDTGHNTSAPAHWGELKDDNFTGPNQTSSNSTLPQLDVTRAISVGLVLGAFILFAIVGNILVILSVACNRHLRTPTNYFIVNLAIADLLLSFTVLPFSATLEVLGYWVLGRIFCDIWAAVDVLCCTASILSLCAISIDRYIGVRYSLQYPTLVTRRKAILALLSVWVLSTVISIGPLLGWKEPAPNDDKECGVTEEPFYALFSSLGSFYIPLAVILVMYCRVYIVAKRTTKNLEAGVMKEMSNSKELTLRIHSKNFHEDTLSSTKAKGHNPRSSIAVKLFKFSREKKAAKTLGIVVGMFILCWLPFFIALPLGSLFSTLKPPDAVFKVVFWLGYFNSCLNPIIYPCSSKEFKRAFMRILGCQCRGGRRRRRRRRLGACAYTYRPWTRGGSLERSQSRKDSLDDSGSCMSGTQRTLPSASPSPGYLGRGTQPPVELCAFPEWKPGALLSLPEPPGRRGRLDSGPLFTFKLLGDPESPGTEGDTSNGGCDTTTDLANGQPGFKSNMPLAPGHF
# T1 sequence (P23944 whole entry): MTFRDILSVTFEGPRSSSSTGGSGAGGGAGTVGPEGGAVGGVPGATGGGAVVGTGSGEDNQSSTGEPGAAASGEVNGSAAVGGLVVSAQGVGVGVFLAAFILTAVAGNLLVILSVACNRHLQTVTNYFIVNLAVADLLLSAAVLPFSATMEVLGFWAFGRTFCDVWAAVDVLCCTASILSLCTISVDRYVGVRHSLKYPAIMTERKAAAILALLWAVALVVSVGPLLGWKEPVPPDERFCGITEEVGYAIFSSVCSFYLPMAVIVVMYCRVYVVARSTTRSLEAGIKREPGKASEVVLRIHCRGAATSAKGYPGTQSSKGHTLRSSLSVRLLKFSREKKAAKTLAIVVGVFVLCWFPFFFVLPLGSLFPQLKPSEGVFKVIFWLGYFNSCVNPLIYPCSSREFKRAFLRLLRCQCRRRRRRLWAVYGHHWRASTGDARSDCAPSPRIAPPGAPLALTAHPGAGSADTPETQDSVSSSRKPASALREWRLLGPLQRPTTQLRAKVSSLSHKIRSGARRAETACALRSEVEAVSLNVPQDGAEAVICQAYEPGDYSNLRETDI
# T1 sequence (P43140 whole entry): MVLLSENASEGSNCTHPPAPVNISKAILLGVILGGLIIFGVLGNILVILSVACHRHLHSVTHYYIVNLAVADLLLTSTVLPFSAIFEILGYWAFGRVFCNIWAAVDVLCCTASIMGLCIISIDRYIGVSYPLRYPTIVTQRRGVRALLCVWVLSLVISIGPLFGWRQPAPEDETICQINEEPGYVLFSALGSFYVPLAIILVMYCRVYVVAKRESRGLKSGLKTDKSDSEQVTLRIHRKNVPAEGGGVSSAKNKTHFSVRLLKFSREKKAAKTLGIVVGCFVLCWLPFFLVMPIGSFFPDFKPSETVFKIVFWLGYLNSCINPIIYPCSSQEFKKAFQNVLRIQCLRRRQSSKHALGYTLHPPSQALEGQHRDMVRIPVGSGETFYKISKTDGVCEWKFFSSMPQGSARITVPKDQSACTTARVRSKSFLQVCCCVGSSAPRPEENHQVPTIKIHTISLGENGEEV
# Procedure, shortened: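 Rat cerebral cortex homogenized in ice-cold 50 mM Tris–HCl (pH 7.6), spun at 20,000 g for 20 min (0–4 °C), resuspended and spun again. Membranes incubated with 0.2 nM [3H]-prazosin (α1) or 2 nM [3H]-clonidine (α2) and seven to eight compound concentrations (10^-11 to 10^-4 M). Non-specific binding defined with 10 µM phentolamine (prazosin) or 10 µM clonidine (clonidine). Ended by GF/C filtration, counted by liquid scintillation. Run in duplicate; Ki from two independent experiments.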
# [2] = target: T2, Alpha-1B adrenergic receptor (Homo sapiens, UniProt P35368); experiment: Intrinsic activity at human alpha1B adrenergic receptor expressed in CHOK1 cells co-expressing aequorin assessed as inhibition of agonist induced calcium mobilization preincubated for 15 mins followed by agonist addition measured for 20 secs in presence of coelenterazine H by luminescence assay; type: cell-based, CHO-K1
# T2 sequence (P35368 whole entry): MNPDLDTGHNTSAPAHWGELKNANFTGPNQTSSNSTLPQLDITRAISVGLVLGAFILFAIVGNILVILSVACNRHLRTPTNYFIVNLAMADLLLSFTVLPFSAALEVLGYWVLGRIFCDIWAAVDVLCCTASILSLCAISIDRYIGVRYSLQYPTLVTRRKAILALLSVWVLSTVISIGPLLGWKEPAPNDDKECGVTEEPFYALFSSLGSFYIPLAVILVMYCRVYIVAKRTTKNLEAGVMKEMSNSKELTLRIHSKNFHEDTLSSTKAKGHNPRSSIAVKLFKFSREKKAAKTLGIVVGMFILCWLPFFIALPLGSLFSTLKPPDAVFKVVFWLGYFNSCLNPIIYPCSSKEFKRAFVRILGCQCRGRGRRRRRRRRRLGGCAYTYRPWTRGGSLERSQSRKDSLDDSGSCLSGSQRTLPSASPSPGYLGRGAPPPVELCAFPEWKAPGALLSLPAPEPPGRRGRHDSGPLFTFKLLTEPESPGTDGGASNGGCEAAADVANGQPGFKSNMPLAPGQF
# Procedure, shortened: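 Frozen ready-to-use cells stably expressing α1B receptor and aequorin, resuspended in assay buffer with 5 µM coelenterazine h and rotated overnight at rt in the dark. Diluted to 5000 cells/20 µL. Agonist mode: cells injected onto ligands, light recorded 20 s. Antagonist mode: 15 min with compound at room temperature, then agonist at 3× EC80 final, light recorded 20 s. Mean EC50 from three experiments.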
SMILES,Ki [1] [nM],pEC50 [2]
COc1ccccc1OCCN1CCC(NS(=O)(=O)c2cncc3ccccc23)CC1,52,6.22
COc1ccccc1OCCN1CCC(CNS(=O)(=O)c2cc(Cl)ccc2F)CC1,56,7.90
COc1ccc(S(=O)(=O)NCC2CCN(CCOc3ccccc3OC)CC2)cc1OC,81,6.22
COc1ccccc1OCCN1CCC(CNS(=O)(=O)c2cccc(Cl)c2)CC1,46,7.81
COc1ccc(S(=O)(=O)NC2CCN(CCOc3ccccc3OC)CC2)cc1OC,99,6.34

# More lines, now with the values ahead:
Ki [1] [nM],pEC50 [2],SMILES
71,7.38,CC(C)Oc1ccccc1OCCN1CCC(CNS(=O)(=O)c2cccc(Cl)c2F)CC1
95,6.98,CC(C)Oc1ccccc1OCCN1CCC(CNS(=O)(=O)c2cccc3cccnc23)CC1
48,7.85,COc1ccccc1OCCN1CCC(CNS(=O)(=O)c2cccc(Cl)c2F)CC1
90,6.29,COc1ccccc1OCCN1CCC(CNS(=O)(=O)c2cncc3ccccc23)CC1

# — ChEMBL document CHEMBL3861996, “Arylsulfonamide derivatives of (aryloxy)ethyl pyrrolidines and piperidines as α1-adrenergic receptor antagonist with uro-selective activity” (Bioorg Med Chem, 2016)
